# Screens (PubChem BioAssay)
# ABHD4 inh – inhibitors of mouse ABHD4; purified mABHD4, FP-Rh probe fluorescence polarization; actives 0.54% (n = 370,000); inhibition, % at 8.92 µM; Q8VD66;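 active = inhibition exceeding the mean over every tested compound plus 3 SD, cut at about 30% in these data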;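 note: 0% = plate median of compound wells and 100% = S159A mutant with DMSO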
#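 Assay system: mABHD4 protein; medium: HEPES pH 7.0, NaCl, Pluronic buffer; dosing: 8.92 µM, single dose; schedule: 45 min + 60 min at 25 °C; signal: FP readout, ex 525 nm / em 598 nm; read-out: normalized percent inhibition of probe labeling; repeats: single replicate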
# SIAE primary – inhibitors of human sialic acid acetylesterase SIAE; Q9HAT2; SIAE FP-Rh probe binding, fluorescence polarization; inhibition, % at 9.66 µM; actives 0.69% (n = 370,000);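 active = inhibition above a cutoff: mean of compounds within the control limits plus 3 SD of those, cut at about 17% in these data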;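 note: 0% = plate median of compound wells and 100% = probe without SIAE protein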
# Target sequence (Q9HAT2 whole entry, looked up): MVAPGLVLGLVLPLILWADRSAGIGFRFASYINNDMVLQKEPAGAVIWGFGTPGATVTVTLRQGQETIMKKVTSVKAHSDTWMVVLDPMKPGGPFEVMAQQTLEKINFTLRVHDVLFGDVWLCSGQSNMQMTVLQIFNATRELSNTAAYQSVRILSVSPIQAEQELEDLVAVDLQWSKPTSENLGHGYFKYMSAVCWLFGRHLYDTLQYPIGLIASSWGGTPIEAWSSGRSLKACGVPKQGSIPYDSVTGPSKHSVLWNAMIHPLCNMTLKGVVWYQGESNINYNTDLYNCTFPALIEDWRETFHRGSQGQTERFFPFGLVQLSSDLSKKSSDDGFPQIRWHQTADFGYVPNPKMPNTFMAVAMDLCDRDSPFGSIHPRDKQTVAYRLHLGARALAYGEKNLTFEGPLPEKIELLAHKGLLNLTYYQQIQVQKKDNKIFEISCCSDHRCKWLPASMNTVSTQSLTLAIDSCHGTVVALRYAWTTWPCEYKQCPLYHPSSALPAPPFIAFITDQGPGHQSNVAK
# rCAG binder – r(CAG) repeat RNA binding; TO-PRO-1 dye displacement fluorescence; actives 1.3% (n = 370,000); AID 651821; inhibition, % at 3 µM;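 active = inhibition above the plate cutoff, the mean of all test compounds on that plate plus 3 SD, cut at about 35% in these data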;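 note: 0% = DMSO alone and 100% = 100 µM mitoxantrone as full dye displacement; higher means more dye released from RNA so lower well fluorescence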
# HTRA1 inhibitor – blocks human HTRA1 serine peptidase | actives 0.5% (n = 340,000) | recombinant HTRA1, FP-rhodamine activity-based probe, fluorescence polarization | AID 504803 | Q92743 | inhibition, % at 5.96 µM; in the data active = inhibition above about 36%;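 note: 0% = enzyme with DMSO and 100% = wells lacking enzyme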
# PRMT1 FP inh – inhibitors of human PRMT1 | Q99873 | recombinant PRMT1, activity-based probe fluorescence polarization | actives 1.3% (n = 370,000) | AID 652257 | inhibition, % at 2.79 µM;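 active = inhibition above about 21% made by adding two undisclosed values, limit read from the data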
# rCAG binder conf – r(CAG) RNA repeat binding, confirmation; shares compounds with rCAG binder; TO-PRO-1 dye displacement fluorescence; inhibition, % at 3 µM; actives 70% (n = 4,300);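 active = inhibition above a per-plate cutoff, the mean inhibition of sample wells plus 3 SD, cut at about 35% in these data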;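 note: loss of TO-PRO-1 fluorescence as compound displaces dye from 1x1 AA loop RNA; 0% = DMSO only wells and 100% = 100 µM mitoxantrone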
# DNA CAG counter – disrupts DNA CAG TO-PRO-1 complex, flagging rCAG hits; AID 652068; shares compounds with rCAG binder; d(CAG) DNA oligo TO-PRO-1 dye displacement, fluorescence; inhibition, % at 3 µM; actives 94% (n = 4,300);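 active = inhibition above its plate's cutoff, the mean test-well inhibition plus 3 SD, cut at about 4.8% in these data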;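 note: 0% = DNA dye mix with DMSO and 100% = 100 µM mitoxantrone; hits displace the dye from DNA and so lower well fluorescence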
# Active calls of the source: *; x = not tested or not shown. In the library only some 3.3% were active in any assay of this set; here they are far more common.
SMILES,ABHD4 inh,SIAE primary,rCAG binder,HTRA1 inhibitor,PRMT1 FP inh,rCAG binder conf,DNA CAG counter
CC(C)(C)N1C(=O)c2ccccc2NC(=O)C1C(=O)Nc1ccc2c(c1)OCCO2 (stereo unspecified),-0.2,3.5,0.3,x,1.1,x,x
CCN(CC(=O)Nc1ccc(OC)cc1)C(=O)C1CC(=O)N(Cc2ccccc2)C1 (stereo unspecified),-3.1,0.3,2.4,1.4,-1.3,x,x
COc1cc2c(cc1NC(=O)c1ccccc1-c1ccccc1C(=O)O)-c1ccccc1C2,6.8,-3.9,66.0*,-2.5,-2.7,59.6*,20.5*
O=C(CN(Cc1ccccc1Cl)S(=O)(=O)c1ccc(Cl)cc1)N/N=C/c1ccc(C(=O)O)cc1,-29.6,-4.5,70.6*,-21.5,4.8,55.0*,19.9*
CCOc1nc2ccccc2nc1NS(=O)(=O)c1ccc(Cl)cc1,-15.1,-2.3,40.2*,-3.1,7.7,27.3,4.6*
CCOc1cc(/C=C2/SC(=S)NC2=O)ccc1OC(=O)c1ccco1,-31.3,-58.4,71.8*,-17.6,5.1,78.9*,42.7*
O=C(CSC1=Nc2ccccc2C2CC=NN12)NCc1ccco1 (stereo unspecified),-2.4,1.7,7.6,-1.3,3.1,x,x
Cc1ccc(S(=O)(=O)N(CC(=O)Nc2ccccc2C(=O)O)c2ccccc2C)cc1,7.2,-3.5,57.6*,-9.3,3.0,49.7*,15.1*
COc1ccc(NC(=O)N(C)[C@H]2C[C@H]3c4[nH]c5c(-c6cccc(C)c6)cccc5c4CCN3C(=O)[C@H]2[C@H](C)O)cc1,-4.2,7.5,16.3,x,-4.6,x,x
Cc1cc(NS(=O)(=O)c2ccc(NC(=O)/C=C/c3cccc(Cl)c3)cc2)no1,-1.6,-22.6,61.3*,-29.6,-1.5,49.4*,17.3*
CCOc1cc(/C=N/N=C2/NC(=O)C(CC(=O)O)S2)ccc1OS(=O)(=O)c1ccc(C)cc1 (stereo unspecified),13.7,-19.1,55.9*,-8.0,6.5,36.3*,9.7*
O=C(Nc1ccc(Cl)c(Cl)c1)C1CCN(c2ncccn2)CC1,-12.5,-2.9,0.1,x,2.2,x,x
Oc1[nH]c2ccccc2c1N=Nc1nc(Nc2ccccc2)nc(N2CCOCC2)n1,-2.8,-10.8,3.3,-11.3,-5.6,x,x
Cc1cc(C(=O)N/N=C/c2cccc3ccccc23)c(C)o1,-8.8,-1.1,5.9,-29.3,4.0,x,x
CCCCCNC(=O)C1CC(=O)OC12CCCCC2 (stereo unspecified),-3.2,5.8,-1.6,1.1,-3.2,x,x
CCCCc1ccc(NC(=O)N2CCNC(=O)C2CC(=O)Nc2ccsc2C(=O)OC)cc1 (stereo unspecified),-8.0,-3.4,0.9,-13.7,4.4,x,x
COc1ccc(CC(=O)N2CCN(C(=O)Cc3ccc(OC)cc3)CC2)cc1,1.4,8.0,3.2,-2.9,-3.2,x,x
CC(C)C(N)c1csc(NC(=O)Nc2cccc(Cl)c2)n1 (stereo unspecified),9.7,-2.6,43.8*,x,2.6,51.0*,8.4*
Cc1c(Cc2ccccc2)c(=O)[nH]c(=O)n1C,-1.1,-2.3,3.4,1.2,-0.5,x,x
CC(=O)NC(c1ccc(F)c(F)c1)c1nc(-c2cccc(F)c2)cs1 (stereo unspecified),-3.2,-5.3,1.8,x,0.0,x,x
CSc1ccc(/C=C(\C(=O)O)c2ccc(S(=O)(=O)N3CCCC3)s2)cc1,1.0,-1.1,39.1*,-6.1,0.9,31.7,10.5*
COC(=O)N1C[C@H](Oc2ncccn2)[C@H]2C[C@@H]1c1ccccc1O2,-7.5,-12.1,1.9,x,-4.8,x,x
Cc1cc(NS(=O)(=O)c2ccc(NC(=O)CSc3nnc(SCc4ccc(Cl)cc4)s3)cc2)nc(C)n1,-30.8,-27.9,59.2*,x,3.1,58.2*,19.8*
O[C@H](COc1ccccc1)CN1CCC(C(O)(c2ccccc2)c2ccccc2)CC1,0.9,-5.8,0.1,x,-4.3,x,x
O=C(Nc1nc(=S)ss1)c1ccc(Cl)cc1Cl,8.2,-0.7,0.4,9.7,-0.8,x,x
CC(C)(C)c1ccc(C#C[C@@H]2C=C[C@@H](O)[C@@H](COC(=O)NCc3ccccc3)O2)cc1,-22.8,-1.0,2.1,x,1.7,x,x
NC(c1csc(NC(=O)Nc2cccc(Cl)c2)n1)c1ccccc1Cl (stereo unspecified),-18.8,-5.7,41.1*,x,-5.3,49.6*,16.9*
